From the RNAGym collection of RNA variant scans (doi:10.1126/science.aae0568) come the findings set out here.

Fewer inactive variants are shown than the library holds. Where only a bound is given, the exact number is not on record here.

First the molecules themselves.
B1: tRNA (parent)
chain: GUUCCGUUGGCGUAAUGGUAACGCGUCUCCCUCCUAAGGAGAAGACUGCGGGUUCGAGUCCCGUACGGAACG

In the data set the parent is B1. The experiment in a line: yeast fitness relative to wild type (ratio to wild type); higher = fitter; tRNA-Arg(CCU), competitive growth, 37 C, YPD. In a few lines: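 Variants of the tRNA-Arg(CCU) gene were chemically synthesised with a 3% per-site mutation rate across 69 sites and placed at the native genomic locus in Saccharomyces cerevisiae. Six parallel replicates of the pooled strains were competed in YPD at 37°C for 24 hours, and gene amplicons from the start and end populations were read by 100-nucleotide paired-end sequencing. Darwinian fitness relative to wild type was derived from changes in genotype frequencies. Genotypes required ≥ 100 starting reads, and estimates < 0.5 were set to 0.5.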
GUUCUGUUGGCGUAAUGGUAACGCGUAUCCCUCCUAAGGAGUAGACUGGGGGUUCGAGUACCGUACGGAACG [C5U C27A A42U C49G C60A]: the yeast fitness was 0.817.

Consider GUUCUGUUGGUGUAAUGGUAACGCGUCUCCCUCCUAAGGAGAAGACUGCGGGUUCGAGUCCCGUUGGGAACG [C5U C11U A65U C66G], for which the yeast fitness is ≤ 0.5.

In the case of GUUCUGUUGGCGUAAUGGUAAGGCGUCUGCCUCCUAAGGAGAAGACUGCGGGUUCGAGUACCGUACAGAACG [C5U C22G C29G C60A G67A], the yeast fitness was ≤ 0.5.

As for GUUCUGUUGGCGUAAUGGUAAUGCGUCUCCCUCCUACGGAGAAGACUGCGGGUUAGAGUCCCGUACGGAACG [C5U C22U A37C C55A], the yeast fitness amounted to 0.538.

GUUCUGUUGGCGUAAUGGUAACGAGUCUCCCUCCUAAGGAGAAGACAGCGGGUUCGAGUCCCGUACGGAACG [C5U C24A U47A]: the yeast fitness turned out to be 0.656.

GUUCUGUUGGCGUAAUGGUAACGUGUCUCCCUCCUAACGAGAACACUGCGGGUUCGAGUCCCGUACGGAACG [C5U C24U G38C G44C]: the yeast fitness is ≤ 0.5.

On to GUUCUGUUGGCGUAAUGGUAAAGCGUCUUCCUCCUAAGGAGAAGACUGCGCGUUCGAGUCCCGUACGGAACG [C5U C22A C29U G51C], for which the yeast fitness is ≤ 0.5.

Take GUUCUGUUGGCGUAAUGGUAAUGCGUCUCCCUCCUAAGGAGAAGACUGCGGGUUCGUGUCCCGUACGGAACG [C5U C22U A57U]: the yeast fitness came to 0.574.

On to GUUCUGUUGGCGUAAUGGUAAUGCGUCUCCCUUCUAAGGAGAAGACUGCGGGUUCGAGUCCCGUACGGACCG [C5U C22U C33U A70C], for which the yeast fitness was ≤ 0.5.

On to GUUCUGUUGGUGUAAUGGUAACGCGUCUCCCUCCUUAGGAGAAGACUGCGGGUUCGAGUCCAGUACGGAACG [C5U C11U A36U C62A], for which the yeast fitness is ≤ 0.5.

For GUUCUGUUGGCGUAAUGGUAAGGAGUCUCCCUCCUAAGGAGAAGACUGCGGGUUCGCGUCCCGUACGGAACG [C5U C22G C24A A57C], the yeast fitness is ≤ 0.5.

Take GUUCUGUUGGUGUACUGGUAACGCGUCUAACUCCUUACGAGAAGACUGCGGGUUCGAGUCUCGUAAGGAACG [C5U C11U A15C C29A C30A A36U G38C C61U C66A]: the yeast fitness was ≤ 0.5.

GUUCUGUUGGCGUAAUGGUAAGGGGUCUCCUUCCUAAGGAGAAGACUGCGGGUUAGAGUCCCGUACGGAACG [C5U C22G C24G C31U C55A]: the yeast fitness is ≤ 0.5.

For GUUCUGUUGGCGUAAUGGUAAUGCGUCUCCCUUCUAAGGAGAAGACUGCGGGUUCGAGUCCCGUACGCUACG [C5U C22U C33U G68C A69U], the yeast fitness was ≤ 0.5.

As to GUUCUGUUGGCGUAAUGGUAACGUGUCUCCCUCCUAAGGACAAGACUGCGGGUUCGAGUCCCGUACGGAACG [C5U C24U G41C], the yeast fitness was ≤ 0.5.

For GUUCUGUUGGUGUAAUGGUAACGCGUCUCCCUCAUAAGGAGAAGACUGCGGGUUCGAGUCCCGUACGGAACG [C5U C11U C34A], the yeast fitness came to 0.558.

Consider GUUCUGUUGGCGUAAUGGUAACGGGUCUCCCUCCUAAGGCGAAGUCUGCGGGUUCGAGUCCCGUACGGAACG [C5U C24G A40C A45U], for which the yeast fitness is ≤ 0.5.

In the case of GUUCUGUUGGCGUAAUGGUAAUGCGACUCCCUCCUAAGGAGAAGACUGCGGGUUGGAGUCCCGUACGGAACG [C5U C22U U26A C55G], the yeast fitness was ≤ 0.5.

In the case of GUUCUGUUGGUGUAAUGGUAACGCGUCUCCCUCCUAAGGAGAAGACUGCGGGUUCGAGUCCCGUACGGUACG [C5U C11U A69U], the yeast fitness came to 0.734.

GUUCUGUUGGCGUAAUGGUAAGGGGUCUCCUUCCUAAGGAGAAGACUGCGGGUUCGAGUCCCGUACGGAACG [C5U C22G C24G C31U]: the yeast fitness was determined as 0.552.

Turning to GUUCUGUUGGUGUAAUGGUAACGCGUCUCCCUCCUAAGGAGAAGACUGCGGGUUCGAGUCCUGUACGAAACG [C5U C11U C62U G68A], the yeast fitness is ≤ 0.5.

Take GUUCUGUUGGCGUAAUGGUAACGUGUCUCCCACCUAAGGAGAAGACUGCGGGUUGGAGUCCCGUACGGUACG [C5U C24U U32A C55G A69U]: the yeast fitness was ≤ 0.5.

Turning to GUUCUGUUGGUGUAAUGGUAACGCGUCUCCCUCCGAAGGAGAUGAGUGCGGGCUCGAGUCCCGUACGGCACG [C5U C11U U35G A43U C46G U53C A69C], the yeast fitness is 0.549.

As for GUUCUGUUGGCGUAAUGGUAACGUGUCUCCCUCCUAAGGAGAAGACUGCGGGUUCCAGUCCCGUACGGAACG [C5U C24U G56C], the yeast fitness came to 0.53.

In the case of GUUCUGUUGGCGUAAUGGUAACGCGUGUCCCUCGUAAGGAGAAGACUGCGGGUUCGAGUCCCGUACGGAACG [C5U C27G C34G], the yeast fitness is ≤ 0.5.

As to GUUCUGUUGGCGUAAUGGUAACGCGUGUCCCUCCUAAGGCGAAGACUGCGGGUUCGAGUCCCGUACGGAACG [C5U C27G A40C], the yeast fitness was ≤ 0.5.

On to GUUCUGUUGGCGUAAUGGUAAAGCGUCUCCCUGCUAAGGAGAAGACUGCGGGUUUGAGUCCCGUACGGAACG [C5U C22A C33G C55U], for which the yeast fitness was ≤ 0.5.

For the variant GUUCUGUUGGCGUAAUGGUAACGCGUGUCCCUCCUAAAGAGAAGACUGCGGGUUCGAGUCCCGUACGGCACG [C5U C27G G38A A69C], the yeast fitness is ≤ 0.5.

Consider GUUCUGUUGGCGUAAUGGUAAGGCGUCUGCCCCCUAAGGAGAAGACUGCGGGUUCGAGUCCCGUACGGAACG [C5U C22G C29G U32C], for which the yeast fitness was ≤ 0.5.

For the variant GUUCUGUUGGUGUAAUGGUAACGCGUCUCCCUCCUAAGGAGAAGACUGUGGGUUCGAGUCCCGUACGGAACG [C5U C11U C49U], the yeast fitness turned out to be 0.721.

With GUUCUGUUGGCGUAAUGGUAAUGCGUCUCCCUCUUAAGGAAAAGGCUGCGGGUUCGAGUCCCGUACGGAACG [C5U C22U C34U G41A A45G], the yeast fitness is ≤ 0.5.

For the variant GUUCUGUUGGUGUAAUGGUAACGCAUCUCCCUCCUAGGGAGAAGACUGCGGGUUCGAGUGCCGUACGGAACG [C5U C11U G25A A37G C60G], the yeast fitness is ≤ 0.5.

Take GUUCUGUUGGCGUAAUGGUAAGGCGUCUACCUCCUAAGGAGAAGUCUGCGGGUUCGAGUCCCGUACGGACCG [C5U C22G C29A A45U A70C]: the yeast fitness is ≤ 0.5.

For GUUCUGUUGGCGUAAUGGUAAAGCAUCUCCCUCCUAAGGAGAAGACUGCGGGUUCGAGUCCCGUAUGGAACG [C5U C22A G25A C66U], the yeast fitness is ≤ 0.5.

In the case of GUUCUGUUGGCGUAAUGGUAACGCGUGUCCGUCCUAAGGAGAAGACUGCCGGUUCGACUCCCGUACGGAACG [C5U C27G C31G G50C G58C], the yeast fitness stood at 0.743.

For the variant GUUCUGUUGGCGUAAUGGUAAGGCGUCUCCCUCCUAAGGAGAAGACCGCGGGUUCGAGUCCCGUACGGAACG [C5U C22G U47C], the yeast fitness amounted to 0.687.

Take GUUCUGUUGGCGUAAUGGUAAAGCGUCUCCCUCCUAAGGAGAAGCCUGCGGGUUCGAGUCCCGUACGGAACG [C5U C22A A45C]: the yeast fitness was 0.564.
